Results from ChEMBL document CHEMBL1149274, “Stereochemical analysis of (hydroxyethyl)urea peptidomimetic inhibitors of gamma-secretase” (J Med Chem, 2004).

How the values were obtained:
[1] = biological target: Gamma-secretase; test: Inhibition of gamma secretase isolated from HeLa cells by ELISA; format: cell-free, Homo sapiens
Outline: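 HeLa membranes were washed in 0.1 M Na2CO3, pH 11.3, then solubilized in 1% CHAPSO. The preparation (0.2 mg protein/mL) was incubated with compound or DMSO and the C100Flag substrate at 37 °C for 0 or 4 h. Reactions were stopped with 0.5% SDS and boiling for 5 min. Aβ x-40 and x-42 products were measured by sandwich ELISA (capture 2G3/21F12, biotinylated 266 reporter).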

[2] = biological target: Gamma-secretase; test: Inhibition of gamma secretase in CHO cells expressing human APP by ELISA; format: cell-based
Outline: (§1)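 CHO 7w cells stably expressing the 751-residue APP splice variant, grown to confluence in DMEM with 200 μg/mL G418. Compounds were added from DMSO stocks to a final 1% DMSO; vehicle-only wells served as controls. After 4 or 24 h, the medium was spun at 3000g for 5 min. Aβ40 and Aβ42 were measured by sandwich ELISA (capture 2G3/21F12, biotinylated 3D6 reporter, TMB read at 455 nm). Mean ± SD of three experiments.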

[3] = biological target: Gamma-secretase; test: Inhibition of gamma secretase in CHO cells expressing human APP after 24 hrs by ELISA; format: cell-based; outline: as §1
[4] = biological target: Gamma-secretase; test: Inhibition of gamma secretase in CHO cells expressing human APP after 4 hrs by ELISA; format: cell-based; outline: as §1

IC50 [1]	IC50 [2]	IC50 [3]	IC50 [4]	SMILES
3 µM	10 µM	–	–	COC(=O)[C@H](NC(=O)[C@@H](CC(C)C)NC(=O)N(Cc1ccccc1)C[C@H](O)[C@@H](Cc1ccccc1)NC(=O)OC(C)(C)C)C(C)C
0.03 µM	0.6 µM	9.4 µM	0.6 µM	COC(=O)[C@H](CC(C)C)NC(=O)[C@H](CC(C)C)NC(=O)N(Cc1ccccc1)C[C@@H](O)[C@H](Cc1ccccc1)NC(=O)OC(C)(C)C
6 µM	15 µM	–	–	COC(=O)[C@@H](CC(C)C)NC(=O)N(Cc1ccccc1)C[C@@H](O)[C@@H](Cc1ccccc1)NC(=O)OC(C)(C)C
0.6 µM	1 µM	–	–	COC(=O)[C@H](NC(=O)[C@H](CC(C)C)NC(=O)N(Cc1ccccc1)C[C@@H](O)[C@H](Cc1ccccc1)NC(=O)OC(C)(C)C)C(C)C
0.8 µM	8 µM	–	–	COC(=O)[C@@H](NC(=O)[C@@H](CC(C)C)NC(=O)N(Cc1ccccc1)C[C@@H](O)[C@@H](Cc1ccccc1)NC(=O)OC(C)(C)C)C(C)C
0.2 µM	3 µM	9 µM	3 µM	COC(=O)[C@@H](CC(C)C)NC(=O)[C@@H](CC(C)C)NC(=O)N(Cc1ccccc1)C[C@@H](O)[C@@H](Cc1ccccc1)NC(=O)OC(C)(C)C
3 µM	10 µM	–	–	COC(=O)[C@H](NC(=O)[C@@H](C)NC(=O)N(Cc1ccccc1)C[C@@H](O)[C@@H](Cc1ccccc1)NC(=O)OC(C)(C)C)C(C)C
2 µM	8 µM	–	–	COC(=O)[C@H](NC(=O)[C@@H](CC(C)C)NC(=O)N(Cc1ccccc1)C[C@@H](O)[C@@H](Cc1ccccc1)NC(=O)[C@@H](Cc1ccccc1)NC(=O)OC(C)(C)C)C(C)C
2 µM	8 µM	–	–	COC(=O)[C@@H](CC(C)C)NC(=O)[C@@H](CC(C)C)NC(=O)N(Cc1ccccc1)C[C@H](O)[C@@H](Cc1ccccc1)NC(=O)OC(C)(C)C
0.1 µM	2 µM	17 µM	2 µM	COC(=O)[C@H](NC(=O)[C@@H](CC(C)C)NC(=O)N(Cc1ccccc1)C[C@@H](O)[C@@H](Cc1ccccc1)NC(=O)OC(C)(C)C)C(C)C
12 µM	30 µM	–	–	COC(=O)[C@H](NC(=O)[C@@H](CC(C)C)NC(=O)N(Cc1ccccc1)C[C@@H](O)[C@@H](Cc1ccccc1)NC(=O)[C@@H](C)NC(=O)OC(C)(C)C)C(C)C
–	–	5 µM	0.4 µM	CC(C)C[C@H](NC(=O)N(Cc1ccccc1)C[C@@H](O)[C@H](Cc1ccccc1)NC(=O)OC(C)(C)C)C(=O)N[C@H](CC(C)C)C(=O)OC(C)(C)C
0.01 µM	0.4 µM	18 µM	0.4 µM	COC(=O)[C@@H](NC(=O)[C@H](CC(C)C)NC(=O)N(Cc1ccccc1)C[C@@H](O)[C@H](Cc1ccccc1)NC(=O)OC(C)(C)C)C(C)C
0.01 µM	0.4 µM	–	–	COC(=O)[C@@H](NC(=O)[C@H](CC(C)C)NC(=O)N(Cc1ccccc1)C[C@@H](O)[C@@H](Cc1ccccc1)NC(=O)OC(C)(C)C)C(C)C
3 µM	7 µM	–	–	COC(=O)[C@H](NC(=O)[C@@H](CC(C)C)NC(=O)N(Cc1ccccc1)C[C@@H](O)[C@@H](Cc1ccccc1)NC(=O)[C@H](NC(=O)OC(C)(C)C)C(C)C)C(C)C
–	–	7 µM	0.6 µM	CC(C)C[C@H](NC(=O)[C@@H](CC(C)C)NC(=O)N(Cc1ccccc1)C[C@@H](O)[C@@H](Cc1ccccc1)NC(=O)OC(C)(C)C)C(=O)OC(C)(C)C
0.8 µM	3 µM	–	–	COC(=O)[C@@H](Cc1ccccc1)NC(=O)[C@@H](CC(C)C)NC(=O)N(Cc1ccccc1)C[C@@H](O)[C@@H](Cc1ccccc1)NC(=O)OC(C)(C)C
2 µM	7 µM	–	–	COC(=O)[C@@H](C)NC(=O)[C@@H](CC(C)C)NC(=O)N(Cc1ccccc1)C[C@@H](O)[C@@H](Cc1ccccc1)NC(=O)OC(C)(C)C
9 µM	24 µM	–	–	COC(=O)[C@H](NC(=O)[C@@H](Cc1ccccc1)NC(=O)N(Cc1ccccc1)C[C@@H](O)[C@@H](Cc1ccccc1)NC(=O)OC(C)(C)C)C(C)C
4 µM	8 µM	–	–	COC(=O)[C@H](NC(=O)[C@@H](CC(C)C)NC(=O)N(C[C@@H](O)[C@@H](Cc1ccccc1)NC(=O)OC(C)(C)C)C(C)C)C(C)C
7 µM	12 µM	–	–	COC(=O)[C@H](NC(=O)[C@@H](CC(C)C)NC(=O)N(C)C[C@@H](O)[C@@H](Cc1ccccc1)NC(=O)OC(C)(C)C)C(C)C
–	–	6 µM	0.3 µM	CC(C)C[C@H](NC(=O)N(Cc1ccccc1)C[C@@H](O)[C@H](Cc1ccccc1)NC(=O)OC(C)(C)C)C(=O)N[C@H](C(=O)OC(C)(C)C)C(C)C
–	–	6.2 µM	3 µM	CC(C)C[C@@H](NC(=O)N(Cc1ccccc1)C[C@@H](O)[C@@H](Cc1ccccc1)NC(=O)OC(C)(C)C)C(=O)N[C@@H](C(=O)OC(C)(C)C)C(C)C
0.03 µM	0.6 µM	–	–	COC(=O)[C@H](NC(=O)[C@@H](CC(C)C)NC(=O)N(Cc1ccccc1)C[C@@H](O)[C@H](Cc1ccccc1)NC(=O)OC(C)(C)C)C(C)C
2 µM	5 µM	–	–	COC(=O)[C@H](NC(=O)[C@@H](CC(C)C)NC(=O)N(CC(C)C)C[C@@H](O)[C@@H](Cc1ccccc1)NC(=O)OC(C)(C)C)C(C)C
0.06 µM	0.8 µM	–	–	COC(=O)[C@@H](NC(=O)[C@@H](CC(C)C)NC(=O)N(Cc1ccccc1)C[C@@H](O)[C@H](Cc1ccccc1)NC(=O)OC(C)(C)C)C(C)C
0.9 µM	2 µM	–	–	COC(=O)[C@H](NC(=O)[C@@H](CC(C)C)NC(=O)N(Cc1ccccc1)C[C@@H](O)[C@@H](Cc1ccccc1)NC(=O)[C@@H](CC(C)C)NC(=O)OC(C)(C)C)C(C)C
0.08 µM	0.8 µM	–	–	COC(=O)[C@H](NC(=O)[C@H](CC(C)C)NC(=O)N(Cc1ccccc1)C[C@@H](O)[C@@H](Cc1ccccc1)NC(=O)OC(C)(C)C)C(C)C
2 µM	12 µM	–	–	COC(=O)[C@H](NC(=O)[C@H](NC(=O)N(Cc1ccccc1)C[C@@H](O)[C@@H](Cc1ccccc1)NC(=O)OC(C)(C)C)C(C)C)C(C)C
